# Assay results taken from ChEMBL document CHEMBL1955766, “Structure guided development of novel thymidine mimetics targeting Pseudomonas aeruginosa thymidylate kinase: from hit to lead generation” (J Med Chem, 2012).
# Assays:
# [1] = test system: Pseudomonas aeruginosa; assay: Antibacterial activity against Pseudomonas aeruginosa PAO1; assay type: functional
# [2] = test system: Pseudomonas aeruginosa; assay: Antibacterial activity against […], MexXY, MeyZ efflux pump- knock out Pseudomonas aeruginosa PAO280; assay type: functional
# [3] = Inhibition of Pseudomonas aeruginosa thymidylate kinase expressed in Escherichia coli BL21 (DE3) cells assessed as phosphorylation of dTMP to dTDP after 20 mins by spectrophotometric analysis
# Outline: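 PaTMK from pET15b in E. coli BL21 DE3, purified by HisTrap and Superdex 200, used at 40 nM. dTDP formation was coupled via PK/LDH/NDP kinase to NADH oxidation (A340) over 20 min at 25 °C.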
# [4] = molecular target: T1, Thymidylate kinase (Homo sapiens) (UniProt P23919); assay: Inhibition of human thymidylate kinase using dTMP as substrate at 200 uM after 30 mins by fluorescence analysis
# T1 sequence (whole entry): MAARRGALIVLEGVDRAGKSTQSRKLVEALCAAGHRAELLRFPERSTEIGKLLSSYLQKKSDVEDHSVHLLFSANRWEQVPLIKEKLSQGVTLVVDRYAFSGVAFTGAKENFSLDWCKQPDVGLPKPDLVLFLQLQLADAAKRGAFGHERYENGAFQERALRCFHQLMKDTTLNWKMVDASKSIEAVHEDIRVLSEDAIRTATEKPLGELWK
# Outline: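 Inhibitor range 0.39–200 μM. Reaction runs 2 min at room temperature, then ADP-detection reagents for 30 min. Read-out is fluorescence at ex 485/em 535 nm. Percent inhibition is corrected using no-enzyme and 5 μM ADP interference controls.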
# [5] = molecular target: T2, Thymidylate kinase (Homo sapiens, UniProt P23919); assay: Inhibition of human thymidylate kinase using dTMP as substrate after 30 mins by fluorescence analysis
# T2 sequence (P23919 whole entry): T1 sequence (whole entry)
# [6] = test system: BL21-DE3; assay: Ratio of dFTM IC50 to compound IC50 for Pseudomonas aeruginosa thymidylate kinase expressed in Escherichia coli BL21 (DE3) cells assessed as phosphorylation of TMP to dTDP after 20 mins by spectrophotometric analysis
# Outline: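 His-tagged P. aeruginosa TMK expressed in E. coli BL21(DE3) and purified (Ni affinity, gel filtration). TMK diluted in buffer; 40 nM enzyme. Coupled PK/LDH/NDP kinase read-out: 2 mM ATP, 54 μM TMP, 2 mM PEP, 0.22 mM NADH, 40 mM HEPES pH 8.0, 80 mM KCl, 1.6 mM MgCl2. A340 decrease followed 20 min at 25 °C. Twenty 1.67-fold dilutions from 200 or 100 μM final. Initial rates relative to EDTA and enzyme-alone controls. IC50 ratio versus reference inhibitor.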
# [7] = Selectivity ratio of IC50 for human thymidylate kinase to IC50 for Pseudomonas aeruginosa thymidylate kinase
# Outline: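 Compound tested at 0.39–200 μM. Reaction 2 min at room temperature, then ADP detection reagents 30 min. Fluorescence read at ex 485/em 535 nm, corrected using 5 μM ADP interference controls and no-enzyme controls. Result is the ratio against the PaTMK coupled-assay IC50.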
SMILES,MIC [1] [µg/mL],MIC [2] [µg/mL],IC50 [3] [µM],inhibition [4] [%],IC50 [5] [µM],Ratio IC50 [6],Ratio IC50 [7]
Cn1c(=O)[nH]c2ncc(-c3cccc(C(=O)NCCc4nc5ccccc5[nH]4)c3)cc21,> 256,> 256,3,,,,
Cn1c(=O)[nH]c2ncc(-c3cccc(C(=O)NCCC(=O)O)c3)cc21,> 256,> 256,2.6,,,,
CC(=O)Nc1cccc(-c2cnc3[nH]c(=O)n(C)c3c2)c1,> 256,> 256,3.4,,,,
Cn1c(=O)[nH]c2ncc(-c3cccc(C(=O)NCCCc4ccccc4C(=O)O)c3)cc21,> 256,> 256,2,,,,
Cn1c(=O)[nH]c2ncc(-c3cccc(C(=O)NCCCC4CCCC4)c3)cc21,> 256,> 256,0.81,,,,
Cc1cn([C@H]2C[C@H](O)[C@@H](CF)O2)c(=O)[nH]c1=O,> 256,> 256,,,,,
CC(=O)c1cccc(-c2cnc3[nH]c(=O)n(C)c3c2)c1,> 256,> 256,13,,,,
Cn1c(=O)[nH]c2ncc(-c3ccccc3)cc21,> 256,> 256,,17,> 200,,
Cn1c(=O)[nH]c2ncc(-c3cccc(C(=O)NCCCc4cccc(C(=O)O)c4)c3)cc21,> 256,> 256,2.4,,,,
Cn1c(=O)[nH]c2ncc(-c3cccc(C(=O)NCCCc4c[nH]c5ccccc45)c3)cc21,> 256,> 256,0.2,,,,
Cn1c(=O)[nH]c2ncc(-c3cccc(C(N)=O)c3)cc21,> 256,> 256,,12,> 200,60,
Cn1c(=O)[nH]c2ncc(-c3cccnc3)cc21,> 256,> 256,66,,,,
Cl.Cn1c(=O)[nH]c2ncc(-c3cccc(C(=O)NCCCc4cccc(CN)c4)c3)cc21,> 256,> 256,2.2,,,,
Cl.Cn1c(=O)[nH]c2ncc(-c3cccc(CN)c3)cc21,> 256,> 256,> 200,,,,
CC(NC(=O)c1cccc(-c2cnc3[nH]c(=O)n(C)c3c2)c1)C(=O)O (centres undefined),> 256,> 256,5,,,,
Cl.Cn1c(=O)[nH]c2ncc(-c3cccc(C(=O)NCCN)c3)cc21,> 256,> 256,3.2,,,,
Cn1c(=O)[nH]c2ncc(-c3cccc(C#N)c3)cc21,> 256,> 256,> 200,,,,
Cn1c(=O)[nH]c2ncc(-c3cccc(C(=O)NCCCc4ccccc4)c3)cc21,> 256,> 256,0.12,43,> 200,,> 1000
CN(C)C(=O)c1cccc(-c2cnc3[nH]c(=O)n(C)c3c2)c1,> 256,> 256,104,,,,
Cn1c(=O)[nH]c2ncc(-c3cccc(C(=O)NCCc4ccncc4)c3)cc21,> 256,> 256,2,,,,
Cn1c(=O)[nH]c2ncc(-c3cccc(C(=O)NCC(=O)O)c3)cc21,> 256,> 256,0.88,,,,
CNC(=O)c1cccc(-c2cnc3[nH]c(=O)n(C)c3c2)c1,> 256,> 256,2.2,,,,
Cn1c(=O)[nH]c2ncc(-c3cccc(C(=O)NCCCc4c[nH]cn4)c3)cc21,> 256,> 256,0.99,,,,
Cn1c(=O)[nH]c2ncc(-c3cccc(C(=O)NCC(Cc4ccccc4)C(=O)O)c3)cc21 (racemic),> 256,> 256,0.25,,,,
Cn1c(=O)[nH]c2ncc(-c3cccc(C(=O)NCCO)c3)cc21,> 256,> 256,2.6,,,,
Cn1c(=O)[nH]c2ncc(-c3ccc(C(N)=O)cc3)cc21,> 256,> 256,> 200,,,,

SMILES,MIC [1] [µg/mL],MIC [2] [µg/mL],IC50 [3] [µM],inhibition [4] [%],IC50 [5] [µM],Ratio IC50 [6],Ratio IC50 [7]
Cn1c(=O)[nH]c2ncc(-c3cccc(CO)c3)cc21,> 256,> 256,37,,,,
Cl.Cn1c(=O)[nH]c2ncc(-c3ccc(CN)cc3)cc21,> 256,> 256,4.9,,,,
Cn1c(=O)[nH]c2ncc(-c3cccc(C(=O)NCc4ccccc4)c3)cc21,> 256,> 256,1,,,,
Cn1c(=O)[nH]c2ncc(-c3ccncc3)cc21,> 256,> 256,152,,,,
Cn1c(=O)[nH]c2ncc(-c3cccc(C(=O)NCCCc4ccc(C(=O)O)cc4)c3)cc21,> 256,> 256,2.7,,,,
Cn1c(=O)[nH]c2ncc(-c3cccc(C(=O)NCCc4c[nH]cn4)c3)cc21,> 256,> 256,2.3,,,,
COC(=O)c1ccccc1CCCNC(=O)c1cccc(-c2cnc3[nH]c(=O)n(C)c3c2)c1,> 256,> 256,0.37,,,,
Cn1c(=O)[nH]c2ncc(-c3cccc(N)c3)cc21,> 256,> 256,63,,,,
Cn1c(=O)[nH]c2ncc(-c3cccc(C(=O)NCc4ccccn4)c3)cc21,> 256,> 256,6.2,,,,
Cn1c(=O)[nH]c2ncc(-c3cccc(O)c3)cc21,> 256,> 256,11,,,,
Cn1c(=O)[nH]c2ncc(-c3cccc(C(=O)NCCCN4CCOCC4)c3)cc21,> 256,> 256,5.8,,,,
Cl.Cn1c(=O)[nH]c2ncc(-c3cccc(C(=O)NCCCc4ccc(CN)cc4)c3)cc21,> 256,> 256,3.2,,,,
Cn1c(=O)[nH]c2ncc(-c3cccc(S(N)(=O)=O)c3)cc21,> 256,> 256,> 200,,,,
Cn1c(=O)[nH]c2ncc(-c3cccc(C(=O)NCCCc4ccc(C(F)(F)F)cc4)c3)cc21,> 256,> 256,0.16,55,124,,> 1000
Cn1c(=O)[nH]c2ncc(-c3cccc(C(=O)NCC(N)=O)c3)cc21,> 256,> 256,0.88,,,,
Cn1c(=O)[nH]c2ncc(-c3cccc(C(=O)NCCS(=O)(=O)O)c3)cc21,> 256,> 256,1.3,,,,
Cn1c(=O)[nH]c2ncc(-c3ccc(O)cc3)cc21,> 256,> 256,21,,,,
Cn1c(=O)[nH]c2ncc(-c3cccc(C(=O)NCCCc4ccc(F)cc4)c3)cc21,> 256,> 256,0.12,58,123,,> 1000
Cn1c(=O)[nH]c2ncc(-c3cccc(F)c3)cc21,> 256,> 256,> 200,,,,
Cn1c(=O)[nH]c2ncc(-c3cccc(C(=O)NC(CCc4ccccc4)C(=O)O)c3)cc21 (racemic),> 256,> 256,12,,,,
Cn1c(=O)[nH]c2ncc(-c3cccc(C(=O)NCC#N)c3)cc21,> 256,> 256,2.1,,,,
Cn1c(=O)[nH]c2ncc(-c3cccc(C(=O)NCc4nc5ccccc5[nH]4)c3)cc21,> 256,> 256,68,,,,
Cn1c(=O)[nH]c2ncc(-c3cncnc3)cc21,> 256,> 256,> 200,,,,
Cn1c(=O)[nH]c2ncc(-c3cccc(C(=O)NCCc4ccccc4)c3)cc21,> 256,> 256,2.9,,,,
Cn1c(=O)[nH]c2ncc(-c3cccc(C(=O)NCCCc4cccnc4)c3)cc21,> 256,> 256,0.51,,,,
